In the library only some 4.3% were active in any assay of this set; here they are far more common.
OX1R antag-1 – antagonists of human orexin 1 receptor; inhibition, % at 5 µM; hit rate 0.43% among 330,000; CHO/OX1R cells, Fluo-8 calcium fluorescence, orexin A;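 active means inhibition above its plate's threshold, mean inhibition of all tested compounds on the plate plus 3 SD, cut at about 37% in these data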
CHO parental Ca – counter-screen for OX1R antagonists: effect in parental CHO cells. hit rate 0.63% among 330,000. AID 463079. inhibition, % at 5.6 µM. parental CHO-K1, ATP-induced calcium, Fluo-8 fluorescence;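 active means inhibition above that plate's mean sample inhibition plus 3 SD, cut at about 26% in these data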
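Material – parental CHO cells · Reagent – ATP stimulus · Compound – single nominal dose of 5.6 µM per compound · Detection – Fluo-8 fluorescence · Read-out basis – percent inhibition of calcium signal · Controls – ATP-challenged DMSO wells low, unchallenged DMSO wells high · Repeats – no replicates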
TAAR1 ag – agonists of human TAAR1 | Q96RJ0 | CHO RD-HGA16 TAAR1, Fluo-8 calcium fluorescence; vehicle wells 0%, saturating PEA agonist 100% | activation, % at 3 µM | hit rate 0.99% among 360,000 | AID 624467;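 active means activation above the mean activation of all test compounds in the run plus 3 SD, cut at about 38% in these data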
Target sequence (Q96RJ0 whole entry, looked up): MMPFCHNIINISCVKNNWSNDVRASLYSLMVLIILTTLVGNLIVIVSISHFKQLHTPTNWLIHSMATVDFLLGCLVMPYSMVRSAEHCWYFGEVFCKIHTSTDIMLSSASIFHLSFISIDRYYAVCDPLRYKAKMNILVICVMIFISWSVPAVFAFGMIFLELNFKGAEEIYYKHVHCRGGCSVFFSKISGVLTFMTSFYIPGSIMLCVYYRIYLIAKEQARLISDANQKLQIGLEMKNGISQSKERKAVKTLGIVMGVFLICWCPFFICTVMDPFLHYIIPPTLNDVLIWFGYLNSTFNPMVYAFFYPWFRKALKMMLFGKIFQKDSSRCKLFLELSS
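Test system: RD-HGA16 (CHO) cells co-expressing Gα16 and hTAAR1 / Benchmarks: DMSO vehicle as 0%, PEA at EC100 as 100% / Repeats: no replicates (n 1) / Measure: % activation from peak over basal fluorescence ratio, DMSO-to-PEA scaled / Timing: 17-24 h plating, Fluo-8 75 min 37 °C, 30 min RT / Technique: kinetic Fluo-8 calcium fluorescence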
TAAR1 antagonist – human TAAR1 antagonism; AID 624466; inhibition, % at 3 µM; Q96RJ0; CHO RD-HGA16 TAAR1, Fluo-8 calcium fluorescence, antagonist; hit rate 1.5% among 360,000;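 active means inhibition above a per-plate cutoff, the mean inhibition of test compounds on that plate plus 3 SD, cut at about 49% in these data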
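Test system – hTAAR1-expressing CHO RD-HGA16 cells, Gα16-coupled · Also added – β-PEA at EC80 concentration, post-compound challenge · Compound – 3 µM, single point · Incubation – dye loading 75 min at 37 °C, then 30 min room temperature · Measured by – Fluo-8 intracellular calcium dye fluorescence, real-time kinetic reads · Benchmarks – vehicle and agonist controls · Replicates – singlicate, one well per test compound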
OX1R antag-2 – antagonists of human orexin 1 receptor (OX1R); O43613; OX1R-expressing cells, FRET antagonist read-out; inhibition, % at 6.6 µM; hit rate 1.8% among 330,000; in the data active means inhibition mostly above about 38%, no sharp cut-off; inactive means mostly below about 40%
GalR3 antagonist – human GalR3 antagonism | inhibition, % at 3 µM | hit rate 0.44% among 360,000 | HEK293 GalR3-CNG cAMP membrane potential fluorescence; galR3 body fused to GalR1 C-terminus;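 active means inhibition above the screen-wide average plus 3 SD, cut at about 13% in these data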;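 further: forskolin and galanin both at EC90 stimulate the cells; cAMP rise reported by CNG channel membrane potential dye signal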
Target sequence (O60755 1-299 limits assumed): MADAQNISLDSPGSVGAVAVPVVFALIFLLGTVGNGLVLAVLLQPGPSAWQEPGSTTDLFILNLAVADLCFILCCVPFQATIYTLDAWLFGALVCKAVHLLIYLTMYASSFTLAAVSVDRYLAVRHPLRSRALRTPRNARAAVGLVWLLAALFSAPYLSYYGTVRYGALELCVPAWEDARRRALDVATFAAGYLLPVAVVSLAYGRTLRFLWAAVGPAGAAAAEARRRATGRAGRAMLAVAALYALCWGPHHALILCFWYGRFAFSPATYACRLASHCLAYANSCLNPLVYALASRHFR
GalR3 conf – confirmation of human galanin receptor 3 antagonists; shares compounds with GalR3 antagonist; HEK293 GalR3 CNG cAMP biosensor, membrane potential fluorescence; galR3 fused to GalR1 carboxy tail; challenged with forskolin and galanin at EC90; inhibition, % at 3 µM; hit rate 59% among 1,600;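 active means inhibition above the primary screen's cutoff, the mean inhibition of all screened compounds plus 3 SD, cut at about 13% in these data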
HEK-CNG parental – acts as nonspecific agonist in parental HEK-CNG cells; activation, % at 3 µM; AID 652268; hit rate 10% among 1,600; shares compounds with GalR3 antagonist; HEK293-CNG parental cells, cAMP membrane potential fluorescence; normalised: DMSO wells 0%, forskolin wells 100%; in the data active means activation above about 1.3%
Large screens that a line does not name were inactive (follow-up assays come after a bar, where shown).

O=C(CSc1nccc(=O)[nH]1)Nc1cccc(S(=O)(=O)N2CCOCC2)c1	GalR3 antagonist 30.6 | GalR3 conf inactive | HEK-CNG parental inactive
C[C@H](O)[C@@H]1CN2CCc3c([nH]c4ccccc34)[C@@H]2C[C@@H]1N(C)CC1CCCCC1	none (no result: OX1R antag-1, CHO parental Ca, OX1R antag-2)
CCc1ccc[n+](-c2[nH]c(=O)sc2/C=N/N=C(\N)[O-])c1	none
O=C1NCCCC1C(=O)N/N=C/c1cccc([N+](=O)[O-])c1 (configuration not stated)	none
COc1cc([N+](=O)[O-])cc(/C=N/NC(=O)c2cncc(Br)c2)c1O	GalR3 antagonist 25.1 | GalR3 conf 38.3 | HEK-CNG parental inactive
Cc1cccc(N2C(=O)C(O)=C(C(=O)c3cccs3)C2c2ccc(F)cc2)n1 (configuration not stated)	none
O=C(Cn1nc(C(=O)O)c2ccccc2c1=O)Nc1cccc(S(=O)(=O)N2CCCCC2)c1	OX1R antag-1 60.0, GalR3 antagonist 13.0 | GalR3 conf 58.4 | HEK-CNG parental inactive
C(=C\c1ccccc1)/CN1CCN(C(CCc2ccccc2)c2nnnn2C2CCCC2)CC1 (configuration not stated)	none (no result: OX1R antag-1, CHO parental Ca, OX1R antag-2)
CCN(CC)S(=O)(=O)c1cccc(NC(=O)CNc2cccc(S(=O)(=O)N3CCCC3)c2)c1	CHO parental Ca 56.9, GalR3 antagonist 103.8 | GalR3 conf 113.2 | HEK-CNG parental inactive
O=S(=O)(c1ccccc1)N1CCC(O)(CSc2ccc(F)cc2)CC1	GalR3 antagonist 72.5 | GalR3 conf 44.1 | HEK-CNG parental inactive
CN(C(=O)c1cccc(NC(=O)Cc2ccc(NC(=O)C3CCN(C(=O)c4ccccc4)CC3)cc2)c1)C1CCCCC1	none (no result: OX1R antag-1, CHO parental Ca, OX1R antag-2)
CCOC(=O)Cn1nc(C)c(NC(=O)COc2cccc(Cl)c2)c1C	GalR3 antagonist 21.3 | GalR3 conf inactive | HEK-CNG parental inactive
Cc1ccc(CCNc2ncnc(Cl)c2N)cc1	GalR3 antagonist 103.9 (no result: OX1R antag-1, CHO parental Ca, OX1R antag-2) | GalR3 conf 104.1 | HEK-CNG parental inactive
Cc1ccc(C(=O)N2CCCC(CCC(=O)N3CCN(c4ccccn4)CC3)C2)cn1 (configuration not stated)	GalR3 antagonist 12.7 | GalR3 conf inactive | HEK-CNG parental inactive
COC(=O)c1c(-c2ccc(OC)cc2)sc2cc3c(cc12)OCO3	GalR3 antagonist 12.9 | GalR3 conf 18.0 | HEK-CNG parental inactive
COc1ccc(-c2nc(C#N)c(NC(C)c3ccccc3)o2)cc1OC (configuration not stated)	GalR3 antagonist 20.5 | GalR3 conf 38.9 | HEK-CNG parental inactive
Cc1c(NS(=O)(=O)c2cccc(C(=O)N3CCC(C)CC3)c2)c(=O)n(-c2ccccc2)n1C	none
C=CC[C@@H](Cc1ccc(F)cc1)C(=O)OC[C@H]1CCCN1C(=O)[C@H](CC=C)CC(=O)NCCO	GalR3 antagonist 13.9 | GalR3 conf inactive | HEK-CNG parental inactive
O=C(NCCN1CCCC1)c1ccccc1Cl	none
ClC(Cl)(Cl)C1=NCc2nnn(Cc3ccccc3)c2N1	none (no result: OX1R antag-1, CHO parental Ca, OX1R antag-2)
CC(C)c1ccc(N(C(=O)c2snc(C(N)=O)c2N)C(C(=O)NC2CCCC2)c2ccncc2)cc1 (configuration not stated)	none
Cc1nc(S(=O)(=O)Cc2ccccc2Cl)nc2c1CCC2	GalR3 antagonist 27.0 | GalR3 conf inactive | HEK-CNG parental inactive
COc1ccc(C(=O)NCC(=O)OCC(=O)c2ccc3c(c2)NC(=O)CO3)cc1OC	GalR3 antagonist 72.5 | GalR3 conf inactive | HEK-CNG parental inactive
CCCn1c(SC(C)C(=O)NC2CCCC(C)C2C)n[nH]c1=O (configuration not stated)	none (no result: OX1R antag-1, CHO parental Ca, OX1R antag-2)
COC(=O)N1C[C@H](O)[C@H](O)C[C@@H]1c1ccccc1Br	none (no result: OX1R antag-1, CHO parental Ca, OX1R antag-2)
Cc1ccc(S(=O)(=O)Nc2cc3c4c(c2)CCC(=O)N4CCC3)cc1	none
C/C(CC(=O)Nc1ccccn1)=N\NC(=O)c1ccc([N+](=O)[O-])cc1Cl	none
CCN(CC)S(=O)(=O)c1cc(NC(=O)CNc2cccc(S(=O)(=O)N3CCOCC3)c2)ccc1C	GalR3 antagonist 93.3 | GalR3 conf 116.3 | HEK-CNG parental inactive
CCOc1ccccc1C(=O)Nc1ccc(NC(=O)c2ccccc2)cc1	none
O=[N+]([O-])c1ccc(-c2ccc(S(=O)(=O)NCCN3CCCC3)cc2)cc1	OX1R antag-2 59.1, GalR3 antagonist 41.5 | GalR3 conf inactive | HEK-CNG parental inactive
O=C(Nc1ccc(Oc2cccnc2)nc1)c1ccc(C(F)(F)F)cc1	GalR3 antagonist 76.7 | GalR3 conf 61.4 | HEK-CNG parental inactive
CCCN1Cc2cccc(C(=O)Nc3ccc(-c4nc5ccccc5[nH]4)cc3)c2C1=O	none
CCn1cc(C(=O)N2CCN(c3cccc(C)c3C)CC2)c(=O)c2ccc(C)nc21	none
CCOC(=O)C(=Cc1ccc(OCc2ccc([N+](=O)[O-])cc2)c(OC)c1)C(=O)OCC	none (no result: GalR3 antagonist) | GalR3 conf inactive | HEK-CNG parental inactive
CCN(C(=O)c1ccc(C(C)(C)C)cc1)c1nnc(Cn2nnc3ccccc32)s1	OX1R antag-1 68.6, CHO parental Ca 66.3, GalR3 antagonist 102.2 | GalR3 conf 107.2 | HEK-CNG parental inactive
COC(=O)C1CCN(Cc2ccc(OCCCN3CCN(c4ccc([N+](=O)[O-])cc4)CC3)cc2)CC1	GalR3 antagonist 13.4 | GalR3 conf 114.4 | HEK-CNG parental 3.1
Cc1ccnc(Nc2nc(-c3sc(C)nc3C)cs2)c1	GalR3 antagonist 31.8 | GalR3 conf 35.6 | HEK-CNG parental inactive
CC(C)CCC(C)NC(=O)Cc1ccc(S(=O)(=O)N2CCOCC2)s1 (configuration not stated)	none
CCOC(=O)N1CCN(c2ncnc3c2[nH]c2ccc(OC)cc23)CC1	none
COc1ccccc1CNC(=O)[C@H](CCSC)NC(=O)[C@@H]1Cc2ccccc2CN1	GalR3 antagonist 21.9 | GalR3 conf inactive | HEK-CNG parental inactive
COc1ccc(OC)c2sc(NC(=O)c3cccc(N4C(=O)CCC4=O)c3)nc12	none
COc1ccc(C(=O)N/N=C/c2cc3ccccc3[nH]c2=O)cc1	none (no result: GalR3 antagonist) | GalR3 conf 60.2 | HEK-CNG parental inactive
C[C@@H]1ON(C)[C@H]2C[C@H]3c4[nH]c5c(-c6cccc(Cl)c6)cccc5c4CCN3C(=O)[C@@H]12	none (no result: OX1R antag-1, CHO parental Ca, OX1R antag-2)
COc1ccc(OC)c(NC(=O)Nc2ccc3c(c2)OCO3)c1	none

Screens: PubChem BioAssay, The Scripps Research Institute Molecular Screening Center
